Assay outcomes: PubChem, Broad Institute
Cneo AK release = causes C. neoformans cell lysis. adenylate kinase release luminescence, 4 h; normalised: neutral wells 0, clomiphene wells 100. lysis activity, % at 15 µM. 0.2% of 360,000 active. AID 651654;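 active = mean lysis activity across replicates of at least 80%, whatever share of replicates individually reach that level; inactive = mean lysis activity below 80%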
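Test system: log-phase Cryptococcus neoformans yeast cells. Input: 5 × 10^6 yeast cells/mL. Medium: fresh YPD growth medium. Doses: single dose. Incubation: static 4 h at 37 °C with compound, 1 h detection. Measured by: luminescent adenylate kinase detection reagent. Read-out: signal increase indicating cell lysis. Benchmarks: Clomiphene.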
E-sel inducer = E-selectin induction on HUVECs. 0.37% of 260,000 active. activation, % at 7.58 µM. P16581. HUVEC E-selectin immunofluorescence imaging; normalized: neutral wells 0, TNF-alpha wells 100. AID 686992;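 active = mean E-selectin-positive cell signal at least 10% of the positive control, reached in at least 60% of replicates, without over 20% cell loss; inconclusive = no rule given, readout overlaps actives, possibly toxicity-flagged; inactive = the rest, including those meeting only one limit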
Target sequence (P16581 whole entry, looked up): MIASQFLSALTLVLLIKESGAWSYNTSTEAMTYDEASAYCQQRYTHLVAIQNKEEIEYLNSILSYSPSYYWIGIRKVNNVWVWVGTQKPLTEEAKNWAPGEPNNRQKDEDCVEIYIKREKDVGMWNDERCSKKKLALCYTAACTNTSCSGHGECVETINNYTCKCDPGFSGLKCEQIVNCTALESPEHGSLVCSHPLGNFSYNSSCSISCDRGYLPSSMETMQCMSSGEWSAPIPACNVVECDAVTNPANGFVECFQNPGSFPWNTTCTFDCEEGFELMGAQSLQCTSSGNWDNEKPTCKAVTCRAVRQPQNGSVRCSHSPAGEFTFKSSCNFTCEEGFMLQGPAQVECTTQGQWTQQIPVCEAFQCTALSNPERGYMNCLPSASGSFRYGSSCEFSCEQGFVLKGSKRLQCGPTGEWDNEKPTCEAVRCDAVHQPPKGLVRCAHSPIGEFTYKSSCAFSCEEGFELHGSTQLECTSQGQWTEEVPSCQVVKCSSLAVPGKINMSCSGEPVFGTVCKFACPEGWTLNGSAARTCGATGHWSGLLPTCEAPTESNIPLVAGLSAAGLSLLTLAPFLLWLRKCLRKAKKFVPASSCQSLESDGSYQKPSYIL
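assay system = HUVEC, human umbilical vein endothelial cells | input = 3,000 HUVEC seeded per well | medium = EGM-2 growth medium on 0.1% gelatin-coated wells | dosing = one compound dose added by pin transfer | signal = immunofluorescence imaging | read-out basis = % PE-positive cells | control set = TNF-alpha, DMSO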
DENV2 CPE rescue = inhibitors of DENV2 cytopathic effect. AID 651640. DENV2-infected cells, cytopathic effect rescue, plate reader. 1.7% of 350,000 active. CPE inhibition, % at 9.99 µM; in the data active = CPE inhibition above about 20%, passing the limit was not always enough; inconclusive = no clear call, values can overlap the other calls; tested in BHK-21 cells;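 note: 0% = median of neutral control wells and 100% = median of positive control wells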
miR122 inh = blocks miR-122 activity in Huh7 sensor cells | Huh7 miR-122 Renilla luciferase sensor, 48 h; neutral wells = 0, positive control = 100 | AID 602342 | 0.3% of 340,000 active | activation (reporter increase), % at 12.5 µM;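 active = mean replicate activation score at least 90 and every replicate individually at or above 90; inconclusive = only one of the two criteria met; inactive = neither criterion met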;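 note: higher luciferase means less miR-122 activity so hits act as miR-122 inhibitors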
rRNA inh HTS = inhibits bacterial ribosomal RNA function over humanized ribosomes | E. coli WT GFP vs humanized-ribosome RFP mutants, fluorescence, 24 h; stronger effect = lower value; DMSO median 0, no signal -100 | GFP signal change (wild-type ribosome), % (no concentration beside the values) | 1.6% of 350,000 active;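 active = significant combined selectivity score with lowered wild-type GFP, culture density cut under 30%, mutant RFP and density less affected; inactive = any of these conditions unmet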
An asterisk follows results filed as active; ? = inconclusive; · = no result shown; [ ] = dose if it differs, or a comment. Rows were chosen to be rich in hits. Some 3.1% of all compounds tested hit in one or more screens of this group.

SMILES | Cneo AK release | E-sel inducer | DENV2 CPE rescue | miR122 inh | rRNA inh HTS
COc1ccc(NC(=O)c2cc(-c3cccs3)on2)c(OC)c1 | 0 | 60* | 4 | -2 | 7
Cc1ccc(S(=O)(=O)Nc2ccc3c(c2)C(=O)N([C@@H](C)CO)C[C@@H](C)[C@H](CN(C)S(=O)(=O)c2ccc(F)cc2)OCCCC[C@H](C)O3)cc1 | -3 | 0 | 2 | -9[16.7 µM] | -2
COc1ccc(NC(=O)Nc2cccc3c2O[C@@H](CN(C)C(=O)NC(C)C)[C@@H](C)CN([C@@H](C)CO)C3=O)cc1 | -9 | 6 | 38* | -4[16.7 µM] | -1
CC(=O)N(C)C[C@H]1Oc2c(NS(C)(=O)=O)cccc2C(=O)N(C)C[C@H]1C | · | · | · | · | 0
[N-]=[N+]=NC[C@H](Cc1ccccc1)N1CC[C@@H](O)CCC1=O | 6 | 1 | -12 | 2 | 9
COc1ccc(S(=O)(=O)Nc2ccc3c(c2)C(=O)N([C@H](C)CO)C[C@@H](C)[C@H](CN(C)C(=O)Nc2ccccc2)OCCCC[C@H](C)O3)cc1 | · | 0 | · | · | -3
Cc1ccc(S(=O)(=O)NCc2cn3c(C)csc3n2)cc1 | · | · | · | 4 | ·
C[C@@H]1CN([C@H](C)CO)C(=O)c2cc(NC(=O)Cc3ccccc3)ccc2O[C@@H](C)CCCCO[C@@H]1CN(C)S(=O)(=O)c1ccccc1 | -3 | · | -4 | 37[16.7 µM] | 0
Cc1cc(C)cc(NC(=O)Cn2nnc(C(=O)NCc3cccs3)c2N)c1 | · | 0 | 27* | 9 | 4
COc1ccc(C#Cc2ccc3c(c2)O[C@@H](CN(C)C(C)=O)[C@@H](C)CN([C@H](C)CO)S3(=O)=O)cc1 | 102* | 0 | 11 | 3[16.7 µM] | -3
CC(C)(C)c1ccc(OCCNCc2ccccc2)cc1 | -10 | 0 | -5 | 2 | 1
C[C@@H]1CN([C@H](C)CO)C(=O)Cc2cc(NS(=O)(=O)c3cccs3)ccc2O[C@H]1CN(C)Cc1ccc(-c2ccccc2)cc1 | 0 | 0 | 15 | 4[16.7 µM] | -1
COc1ccc(C2CC(C)(c3ccc(OC)cc3)Nc3ccccc3N2)cc1 (centres undefined) | -6 | · | -7 | 9 | ·
C[C@H](CO)N1C[C@H](C)[C@H](CN(C)Cc2ccc(C(F)(F)F)cc2)Oc2ccc(NC(=O)Nc3ccccc3)cc2CC1=O | 1 | 0 | 25* | 0[16.7 µM] | -1
CC(=O)Oc1cc2oc(=O)cc(C)c2cc1Cl | -1 | 1 | 1 | 1 | -26*
COc1ccccc1NC(=O)N[C@H]1C=C[C@H](CC(=O)NCc2ccc(Cl)c(Cl)c2)O[C@@H]1CO | -1 | -1 | 4 | -2[16.7 µM] | -7
O=C(O)C[C@@H]1C[C@@H]2c3cc(NC(=O)C4CCOCC4)ccc3O[C@@H]2[C@H](CO)O1 | · | 0 | 28* | · | 3
Cc1nc(NC(=O)c2ccc(F)cc2)sc1C(=O)Nc1ccc2c(c1)CCC2 | -1 | · | · | 5 | ·
O=Cc1c(-c2ccc(Cl)cc2)oc2ccc(O)cc12 | -2 | · | -4 | -1 | -30*
Cc1ccc(C(=O)c2c3ccc([N+](=O)[O-])cc3[n+]([O-])n2CCCN)cc1 | 1 | 0 | 21* | -9 | -2
CN(CC(=O)Nc1cccc(F)c1)C(=O)CCCc1c[nH]c2ccccc12 | 0 | 1 | 6 | -4 | -26*
C[C@@H]1CN([C@H](C)CO)C(=O)c2cc(NC(=O)Nc3ccc(C(F)(F)F)cc3)ccc2O[C@H]1CN(C)Cc1ccncc1 | -4 | · | 33* | 12[16.7 µM] | -12
O=C(C[C@@H]1CC[C@@H](NC(=O)C2CCOCC2)[C@@H](CO)O1)NCC1CC1 | · | 0 | 1 | · | 0
Cn1nnnc1SCC(=O)NCc1cc([N+](=O)[O-])ccc1O | · | · | 5 | · | 10
COc1ccc(S(=O)(=O)Nc2cccc3c2O[C@H](CN(C)C(=O)Nc2c(C)noc2C)[C@@H](C)CN([C@@H](C)CO)C3=O)cc1 | -2 | 32* | 10 | -4[16.7 µM] | 5
SMILES | Cneo AK release | E-sel inducer | DENV2 CPE rescue | miR122 inh | rRNA inh HTS
O=C(Nc1cccc(Cl)c1)Nc1nccs1 | -1 | · | · | 5 | ·
Cc1noc(C)c1S(=O)(=O)Nc1ccc2c(c1)C(=O)N([C@@H](C)CO)C[C@@H](C)[C@@H](CN(C)C(=O)Cc1ccccc1)OCCCC[C@@H](C)O2 | -1 | 1 | 19 | 0[16.7 µM] | -2
O=C(C[C@H]1CC[C@H](NS(=O)(=O)c2ccc(F)cc2)[C@H](CO)O1)NC1CCC1 | 1 | 0 | -4 | · | 1
CCS(=O)(=O)N1CCC2(CC1)CN(C(=O)Nc1cccc(F)c1)[C@H](CO)c1c2c2ccc(OC)cc2n1C | · | 1 | 8 | · | -4
O=[N+]([O-])c1ccc(/C=N/NC(=S)Nc2ccc(Cl)cc2Cl)s1 | -6 | · | 6 | 2 | -19*
O=C(c1ccccc1)N1[C@H](CO)[C@@H](c2ccccc2)C12CN(Cc1nccs1)C2 | · | 0 | 27* | · | -3
CCN(CC)CCN(C(=O)c1ccccc1OC)c1nc2ccc(F)cc2s1 | · | 0 | -5 | · | -22*
O=C(Nc1ccc([N+](=O)[O-])cc1)c1ccc(S(=O)(=O)N2CCCC2)cc1 | 4 | · | 12 | 2 | 10
CCCNC(=O)N1C[C@@H](C)[C@@H](OC)CN(C)C(=O)c2cc(NC(=O)C3CCC3)ccc2OC[C@@H]1C | · | 0 | · | 4[16.7 µM] | 2
CCCCNc1c(-c2ccc(Sc3ccc(OC)cc3)cc2)nc2cc(C)ccn12 | 12 | 1 | 82* | -1 | -19
COc1ccc(NC(=O)Nc2ccc3c(c2)C(=O)N([C@H](C)CO)C[C@H](C)[C@H](CN(C)C(=O)NC2CCCCC2)O3)cc1 | -11 | 0 | -1 | -3[16.7 µM] | -7
Cc1noc(C)c1NC(=O)N(C)C[C@H]1Oc2ncc(C#CC(C)C)cc2C(=O)N([C@@H](C)CO)C[C@H]1C | -3 | 0 | 53* | -6[16.7 µM] | 3
C[C@@H]1CCCCO[C@H](CN(C)C(=O)Nc2cccc3ccccc23)[C@H](C)CN([C@H](C)CO)C(=O)c2cc(NS(=O)(=O)c3ccc(Cl)cc3)ccc2O1 | -2 | · | 58* | -16[16.7 µM] | 2
COc1cc([N+](=O)[O-])ccc1NC(=S)NNC(=O)CCC(=O)Nc1ccccc1Cl | -6 | 0 | -2 | 2 | -17*
C[C@@H]1CN([C@@H](C)CO)C(=O)c2cccc(NC(=O)c3ccc(-c4nccs4)cc3)c2O[C@H]1CN(C)Cc1ccc(Oc2ccccc2)cc1 | -3 | 71* | ? | -2[16.7 µM] | 7
NNC(=O)c1cc2cc(OC(F)(F)F)ccc2[nH]1 | · | 11 | -4 | · | -25
O=C(c1cccnc1)N1CCCCN2[C@H](CO)[C@@H](c3ccc(C#Cc4ccccn4)cc3)[C@H]2C1 | -1 | 0 | 20* | 0[16.7 µM] | 12
COc1cc(/C=C/C(=O)Nc2nnc(CC(C)(C)C)s2)cc(OC)c1OC | 6 | -1 | 100* | 4 | -2
C[C@@H]1CN([C@H](C)CO)C(=O)Cc2cc(NC(=O)Cc3cn(C)c4ccccc34)ccc2O[C@@H]1CN(C)S(=O)(=O)c1cn(C)cn1 | 4 | 0 | -4 | 0[16.7 µM] | 0
CO[C@H]1CN(C)C(=O)c2cc(NC(=O)c3ccc4c(c3)OCO4)ccc2OC[C@@H](C)N(CC2CC2)C[C@H]1C | 90* | 0 | 3 | · | 1
CO[C@H]1CN(C)C(=O)c2ccc(NC(=O)c3ccccc3)cc2OC[C@H](C)N(CC2CC2)C[C@H]1C | -1 | 0 | 17 | 9[16.7 µM] | -1
